Experimental data published in ChEMBL document CHEMBL3045950, “Design, synthesis, and analysis of the quantitative structure-activity relationships of 4-phenyl-acyl-substituted 3-(2,5-dimethylphenyl)-4-hydroxy-1-azaspiro[4.5]dec-3-ene-2,8-dione derivatives” (2012).

Assays:
Assay type in all cases: functional
Aphis fabae [1] = experiment: Insecticidal activity against Aphis fabae (black bean aphid) apterous third-instar nymphae in tender soybean shoots assessed as inhibition activity at 10 mg/L after 72 hr
Method in brief: (§1)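 Test solutions were made in N,N-dimethylformamide and diluted to working concentration with distilled water containing TW-80 (0.1 mL L⁻¹). Aphids were dipped following a slightly modified FAO dip test. Assessment was made 72 h after treatment. Each treatment was run three times, and control groups were given water only. Deviation of values was 5%.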

Aphis fabae [2] = experiment: Insecticidal activity against Aphis fabae (black bean aphid) apterous third-instar nymphae in tender soybean shoots assessed as inhibition activity at 100 mg/L after 72 hr; method in brief: as §1
Tetranychus cinnabarinus [3] = experiment: Larvicidal activity against Tetranychus cinnabarinus (carmine spider mite) fifty third-instar mite larvae assessed as inhibition activity at 100 mg/L after 72 hr
Method in brief: (§2)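 Test solutions were made in N,N-dimethylformamide and diluted with distilled water containing TW-80 (0.1 mL L⁻¹). Fifty third-instar larvae were dipped in the dilution for 5 s, and excess liquid was removed. Larvae were then held in an air-conditioned room, and mortality was scored at 72 h. Tests were run in triplicate, and controls were treated with water only.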

Tetranychus cinnabarinus [4] = experiment: Larvicidal activity against Tetranychus cinnabarinus ( carmine spider mite ) fifty third-instar mite larvae assessed as inhibition activity at 10 mg/L after 72 hr; method in brief: as §2

Row | Structure (SMILES) | inhibition at 10 µg/mL (Aphis fabae [1]) [%] | inhibition at 100 µg/mL (Aphis fabae [2]) [%] | inhibition at 100 µg/mL (Tetranychus cinnabarinus [3]) [%] | inhibition at 10 µg/mL (Tetranychus cinnabarinus [4]) [%]
1 | CCOC(=O)OC1=C(c2cc(C)ccc2C)C(=O)N[C@]12CC[C@@H](OC)CC2 [SPIROTETRAMAT] | 96.8 | 100 | 75 | 26.3
2 | Cc1cc(C)c(CC(=O)OC2=C(c3cc(C)ccc3C)C(=O)NC23CCC(=O)CC3)c(C)c1 | 25.2 | 69.2 | 39.4 | 12.1
3 | Cc1ccc(C)c(C2=C(OC(=O)c3ccc(Cl)cc3)C3(CCC(=O)CC3)NC2=O)c1 | 10.8 | 68.2 | 42.9 | 9.23
4 | Cc1ccc(C)c(CC(=O)OC2=C(c3cc(C)ccc3C)C(=O)NC23CCC(=O)CC3)c1 | 37.3 | 76.2 | 61.6 | 24.6
5 | Cc1ccc(C)c(C2=C(OC(=O)CC(C)(C)C)C3(CCC(=O)CC3)NC2=O)c1 | 21.6 | 62.1 | 26.1 | 8.76
6 | COc1ccc(CC(=O)OC2=C(c3cc(C)ccc3C)C(=O)NC23CCC(=O)CC3)cc1 | 87.3 | 92.1 | 80.5 | 24.4
7 | Cc1ccc(C)c(C2=C(OC(=O)c3ccccc3C)C3(CCC(=O)CC3)NC2=O)c1 | 6.27 | 25.5 | 59.4 | 17.3
8 | Cc1ccc(C)c(C2=C(OC(=O)Cc3ccc(C(F)(F)F)cc3)C3(CCC(=O)CC3)NC2=O)c1 | 60 | 98.6 | 85.3 | 49
9 | Cc1cc(C)c(C2=C(OC(=O)CC(C)(C)C)C3(CCCC3)OC2=O)c(C)c1 [SPIROMESIFEN] | 14.3 | 62.5 | 80.2 | 42.1
10 | Cc1ccc(C)c(C2=C(OC(=O)Cc3ccccc3)C3(CCC(=O)CC3)NC2=O)c1 | 62.8 | 95.6 | 66.8 | 38.9
11 | Cc1ccc(C)c(C2=C(OC(=O)Cc3ccc(Cl)cc3Cl)C3(CCC(=O)CC3)NC2=O)c1 | 26.9 | 85.6 | 75.9 | 31.2
12 | Cc1ccc(C)c(C2=C(OC(=O)Cc3ccc(Cl)cc3)C3(CCC(=O)CC3)NC2=O)c1 | 47.3 | 89.8 | 58 | 17.8
13 | Cc1ccc(C)c(C2=C(OC(=O)Cc3cccc(Cl)c3)C3(CCC(=O)CC3)NC2=O)c1 | 13.6 | 44.6 | 24.7 | 3.23
14 | Cc1ccc(C)c(C2=C(OC(=O)c3ccccc3)C3(CCC(=O)CC3)NC2=O)c1 | 29.3 | 91.8 | 49.8 | 18.2
15 | Cc1ccc(C)c(C2=C(OC(=O)Cc3ccccc3Cl)C3(CCC(=O)CC3)NC2=O)c1 | 59.2 | 96.5 | 53.5 | 28.3
16 | CCC(C)(C)C(=O)OC1=C(c2ccc(Cl)cc2Cl)C(=O)OC12CCCCC2 [SPIRODICLOFEN] | 19.4 | 60.3 | 70.6 | 36.7
17 | Cc1ccc(C)c(C2=C(OC(=O)Cc3ccc(Br)cc3)C3(CCC(=O)CC3)NC2=O)c1 | 9.78 | 47.8 | 32.5 | 5.25
18 | CCOC(=O)OC1=C(c2cc(C)ccc2C)C(=O)NC12CCC(=O)CC2 | 45.9 | 93.5 | 62.3 | 30.4
19 | Cc1ccc(C)c(C2=C(OC(=O)Cc3ccc(Cl)c(Cl)c3)C3(CCC(=O)CC3)NC2=O)c1 | 49.3 | 97.3 | 71.7 | 28.9
20 | Cc1ccc(C)c(C2=C(OC(=O)Cc3ccc([N+](=O)[O-])cc3)C3(CCC(=O)CC3)NC2=O)c1 | 32.3 | 92.2 | 73.8 | 16.3
21 | C/C=C/C(=O)OC1=C(c2cc(C)ccc2C)C(=O)NC12CCC(=O)CC2 | 34.9 | 85.6 | 58.2 | 23.4
22 | Cc1ccc(C)c(C2=C(OC(=O)Cc3ccc(F)cc3)C3(CCC(=O)CC3)NC2=O)c1 | 69.3 | 93.7 | 49 | 29.9
23 | CCCC(=O)OC1=C(c2cc(C)ccc2C)C(=O)NC12CCC(=O)CC2 | 37.3 | 98.7 | 54.7 | 19.7
24 | Cc1ccc(CC(=O)OC2=C(c3cc(C)ccc3C)C(=O)NC23CCC(=O)CC3)cc1 | 48.4 | 73.5 | 70.8 | 21.8
